Experiment: Toxicity liver stage against HepG2, at 10uM
Assay type: cell-based
Set-up: test concentration 10 uM, cell line HepG2-A16-CD81EGFP
Conditions: human, HepG2-A16-CD81EGFP cells; read-out: INHIBITION
How it was run: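 Uninfected HepG2-A16-CD81EGFP cells, 3 × 10^3 per well, 1536-well, plated on prespotted compound at 10 μM final, parasite-free screening media added to match infected plates; puromycin 10 μM positive, DMSO 0.5% negative; run in parallel with 48 h PbLuc assay at 37 °C, 5% CO2; viability by CellTiter-Glo luminescence, normalized to controls.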

CC(Sc1nc(N)cc(N)n1)c1nc(C(C)(C)C)no1 (stereo unspecified)
cytotoxicity at 10 µM: -5.27%

CC[C@H]1CN2CC[C@H]1C[C@@H]2CNC(=O)Nc1ccc(Br)cc1
cytotoxicity at 10 µM: 1.08%

COCC(=O)N1CCN2C(=O)OC[C@H]2C1
cytotoxicity at 10 µM: 1.82%

O=C(NC[C@H]1CCCC[C@H]1O)c1ccc2nc(-c3ccco3)[nH]c2c1
cytotoxicity at 10 µM: -5.78%

COCCn1ccc(=O)c(OCC(=O)Nc2ccc(Br)cc2)c1C
cytotoxicity at 10 µM: 0.185%

CCN(C)C(=O)c1ccc2c(c1)C(c1nc[nH]n1)CN2S(C)(=O)=O (stereo unspecified)
cytotoxicity at 10 µM: -137%

CO[C@H]1CN(S(=O)(=O)c2cn(C)cn2)[C@@H]2CCCO[C@H]12
cytotoxicity at 10 µM: -132%

O=C(c1ccc[nH]1)N1CCOC2(COCCN(c3cncnc3)C2)C1 (stereo unspecified)
cytotoxicity at 10 µM: 7.7%

CC(C)[C@H](NC(=O)NC1CCS(=O)(=O)C1)C(=O)NCc1ccccc1Cl (stereo partly specified)
cytotoxicity at 10 µM: 5.91%

CC(C)n1ncc2c1NC(=O)CC21C(=O)Nc2c(Cl)cccc21 (stereo unspecified)
cytotoxicity at 10 µM: -1.58%

Cc1ncsc1CN1C[C@@H]2COC[C@]2(COc2ccc(C#N)cn2)C1
cytotoxicity at 10 µM: -25.6%

CCOC(=O)C1CCN(c2nccc(-n3nc(C)cc3C)n2)CC1
cytotoxicity at 10 µM: -8.99%

O=C(Nc1cc(-c2ccncc2)no1)C1CCCCC1
cytotoxicity at 10 µM: -5.37%

COc1ccccc1N1CC(NC(=O)Cn2cc(C)nn2)CC1=O (stereo unspecified)
cytotoxicity at 10 µM: 11.6%

CS(=O)(=O)c1cn[nH]c1C1CCCCN1C(=O)c1ccsc1 (stereo unspecified)
cytotoxicity at 10 µM: -18.6%

CCn1nnnc1-c1cccc(NC(=O)COC2CCCC2)c1
cytotoxicity at 10 µM: -0.47%

O=S(=O)(Cc1cc(-c2ccccc2)no1)CC1CCCO1 (stereo unspecified)
cytotoxicity at 10 µM: 4.7%

O=C(Nc1ccc(-c2csnn2)cc1)N1CC[C@H](O)C1
cytotoxicity at 10 µM: -4.62%

CS(=O)(=O)CCn1ccc(NCc2ccc(C#N)cc2)n1
cytotoxicity at 10 µM: 6.56%

Cc1cccc(N2CCN(C(=O)CNCCn3cccn3)CC2)c1
cytotoxicity at 10 µM: -6.16%

CNS(=O)(=O)c1c(C)sc2ccccc12
cytotoxicity at 10 µM: 4.18%

Cc1oc(C(=O)Nc2cccc(Cl)c2C)cc1S(N)(=O)=O
cytotoxicity at 10 µM: 7.46%

CCCNC(=O)CNC(=O)CC1CCCc2cc(OC)ccc21 (stereo unspecified)
cytotoxicity at 10 µM: -4.52%

Cc1nc(C(NC(=O)CN(C)C(C)C)c2ccccc2F)no1 (stereo unspecified)
cytotoxicity at 10 µM: -2.64%

CN(Cc1nc2ccccc2[nH]1)C(=O)CN(C)c1ccccc1
cytotoxicity at 10 µM: -2.46%

COc1ccc2c(c1)CCCC2CC(=O)NCC(=O)O (stereo unspecified)
cytotoxicity at 10 µM: -4.31%

COc1ccc(C)cc1CN1CCN(Cc2nccn2C)C(C)C1 (stereo unspecified)
cytotoxicity at 10 µM: 1.43%

Cc1cc(CNC(=O)NCC(O)c2cccc(C(F)(F)F)c2)no1 (stereo unspecified)
cytotoxicity at 10 µM: -6.79%

CCc1ncncc1C(=O)NCCNS(=O)(=O)c1ccc(C)cc1
cytotoxicity at 10 µM: -5.95%

Cc1ccccc1CN(Cc1ccccn1)C(=O)CN(C)C(C)C
cytotoxicity at 10 µM: -0.675%

Cc1c(C(=O)NC2=NCCS2)cnn1-c1ccc(Cl)cc1
cytotoxicity at 10 µM: 1.51%

O=C(CCc1cccs1)NCC1CCCN1c1cccnn1 (stereo unspecified)
cytotoxicity at 10 µM: -1.9%

CCC(C)NC(=O)c1cccc(CNC(=O)CC(F)(F)F)c1 (stereo unspecified)
cytotoxicity at 10 µM: 6.99%

CCNS(=O)(=O)C1CCN(C(=O)c2c(F)cc(F)cc2F)C1 (stereo unspecified)
cytotoxicity at 10 µM: 7.43%

CNC(=O)Cc1ccccc1NC(=O)NCc1ccc(SC)cc1
cytotoxicity at 10 µM: -1.88%

CC(C)NC(=O)NCc1ccnc(N(C)C)n1
cytotoxicity at 10 µM: -3.63%

N#Cc1ccc(CNC(=O)C2=NN(c3ccccc3)C(=O)CN2)cc1
cytotoxicity at 10 µM: -1.8%

CCC(CC)N(C)S(=O)(=O)c1ccc(CCNC(C)=O)s1
cytotoxicity at 10 µM: -3.45%

Cc1ccc(-c2nnc(CN3CCNC(=O)C3)o2)cc1
cytotoxicity at 10 µM: -1.26%

Cc1cc(NC(=O)NCCc2cccnc2)n(C)n1
cytotoxicity at 10 µM: -3.86%

Cn1ccnc1-c1cccc(NC(=O)NCCCN2CCOCC2)c1
cytotoxicity at 10 µM: -5.01%

Cc1ccc(NC(=O)N(CCO)Cc2ccsc2)cc1
cytotoxicity at 10 µM: 3.58%

O=C(CCNS(=O)(=O)c1ccccc1)N1CCOC(c2ccccc2)C1 (stereo unspecified)
cytotoxicity at 10 µM: 6.6%

COc1ccc2cccc(CC(=O)NCc3nccc(N)n3)c2c1
cytotoxicity at 10 µM: 0.684%

CCc1nnc(C(C)N(C)Cc2c(C)nn(-c3ccccc3)c2C)o1 (stereo unspecified)
cytotoxicity at 10 µM: -9.85%

COCc1noc(-c2nn(-c3ccc(F)c(F)c3)c3c2CCC3)n1
cytotoxicity at 10 µM: -2.75%

Cc1ccc(N2CCCC(N(C)c3ncnc4c3CCC4)C2)nn1 (stereo unspecified)
cytotoxicity at 10 µM: 6.86%

CN(Cc1nccn1C)C(=O)C1COCC(=O)N1Cc1ccccc1 (stereo unspecified)
cytotoxicity at 10 µM: 1.01%

Cc1nc(CNC(=O)Nc2ccc(N(C)C)nc2)sc1C
cytotoxicity at 10 µM: -0.222%

CSCc1cc(C(=O)NC2(C#N)CCSC2)ccc1F (stereo unspecified)
cytotoxicity at 10 µM: -4.59%

Cc1nn2c(nc1=O)-c1ccccc1NC2C(=O)O (stereo unspecified)
cytotoxicity at 10 µM: 5.32%

CN(C)C(=O)C1CSCN1C(=O)CCc1ccco1 (stereo unspecified)
cytotoxicity at 10 µM: -6.53%

Cc1ccc(C(=O)Nc2ccc(N3CCCC3)cn2)cc1C
cytotoxicity at 10 µM: 26.9%

Cc1nc(C2CCCN2CCOCC2CC2)no1 (stereo unspecified)
cytotoxicity at 10 µM: -4.56%

C=C(C)COCCNC(=O)N1CCc2c(cccc2OC)C1
cytotoxicity at 10 µM: 3.55%

CC(C)c1nc(CNc2ccc(CNS(C)(=O)=O)cc2)cs1
cytotoxicity at 10 µM: 3.82%

Cn1ccc(NC(=O)Cc2cccc(F)c2)n1
cytotoxicity at 10 µM: 1.44%

Cc1nc(CNC(=O)CC2C(=O)NCCN2Cc2ccccc2C)n[nH]1 (stereo unspecified)
cytotoxicity at 10 µM: -7.21%

COc1cc(C(=O)NCC2CCCN(Cc3ccco3)C2)ccn1 (stereo unspecified)
cytotoxicity at 10 µM: -3.94%

O=C1NCC2(CCCN(C(=O)Nc3ccc4scnc4c3)CC2)O1 (stereo unspecified)
cytotoxicity at 10 µM: -5.59%

Cc1ccccc1CN1CCC(CNC(=O)Cn2cncn2)CC1
cytotoxicity at 10 µM: 3.83%

CC1(C)OC(=O)N(CC(=O)N2CCC(c3ccccc3Cl)C2)C1=O (stereo unspecified)
cytotoxicity at 10 µM: -21.4%

CO[C@H]1CN(Cc2c(C)ccc3ncccc23)CC[C@H]1N
cytotoxicity at 10 µM: -146%

CSCCCN1CCC(c2nnc(Cn3ccnc3)n2C2CC2)CC1
cytotoxicity at 10 µM: 0.872%

O=C(CCN1CCCCC1)N1CCC(Cc2ccc(CO)cc2)C1 (stereo unspecified)
cytotoxicity at 10 µM: -7.33%

Cc1nc(O)cc(CN2C[C@H](NC(=O)C3CCCC3)[C@@H](C3CC3)C2)n1
cytotoxicity at 10 µM: -4.7%

O=C(CN1CCCC1c1nc(-c2ccccn2)no1)N1CCNCC1 (stereo unspecified)
cytotoxicity at 10 µM: 9.28%

Cc1ccnn1CC(=O)N1CCCN(C2Cc3ccccc3C2)CC1
cytotoxicity at 10 µM: -120%

CN1CCN(S(=O)(=O)N2CCCCC2CCc2ccc(O)cc2)CC1 (stereo unspecified)
cytotoxicity at 10 µM: -1.94%

COc1ccc(Cl)cc1C(C(=O)O)N(C)Cc1ccon1 (stereo unspecified)
cytotoxicity at 10 µM: -5.92%

CN1CCN(C[C@H]2CC[C@@H](Cc3ccc(CN4CCCC4)cc3)O2)CC1
cytotoxicity at 10 µM: -7.32%

Cn1cc(C(=O)N2CCCN(C3Cc4ccccc4C3)CC2)cn1
cytotoxicity at 10 µM: -3.68%

CNC(=O)[C@@H]1C[C@H](N)CN1Cc1cc2cc(OC)ccc2nc1O
cytotoxicity at 10 µM: -6.69%

O=C1OCCN1C1CCN(Cc2cc3n(n2)CCCNC3)CC1
cytotoxicity at 10 µM: 12.7%

Cc1[nH]c(=O)[nH]c(=O)c1CC(=O)N1CCCN(CC2CC2)C(C(C)C)C1 (stereo unspecified)
cytotoxicity at 10 µM: -160%

CCn1c(N)nc2cc(C(=O)N3CCCOCC3)cnc21
cytotoxicity at 10 µM: -8.24%

CCNC(=O)[C@@H]1C[C@H](N)CN1c1cc(CC)nc(N(C)C)n1
cytotoxicity at 10 µM: -3.08%

Cc1cccc(C)c1Oc1ncccc1CNC(=O)C1(C)CCCNC1 (stereo unspecified)
cytotoxicity at 10 µM: 0.687%

COc1ccc(C(=O)N2CC(c3ccncc3)C2)c(OC)c1OC
cytotoxicity at 10 µM: -1.86%

Cc1ccc(NC2CCN(C(=O)c3cscn3)CC2)nn1
cytotoxicity at 10 µM: -8.73%

c1ccc(CCN2CCOC(CNc3cccnn3)C2)nc1 (stereo unspecified)
cytotoxicity at 10 µM: -1.56%

Cc1ccc(-c2nc(C(=O)N3CCCC(C(N)=O)C3)cs2)c(C)c1 (stereo unspecified)
cytotoxicity at 10 µM: -2.9%

COc1c(CNCCNC(=O)c2ccc(C)cc2)c(C(C)C)nn1C
cytotoxicity at 10 µM: -0.945%

COCCN1CCN(CCS(C)(=O)=O)CC1C (stereo unspecified)
cytotoxicity at 10 µM: -1.22%

Cc1ccc(N2CCCC(NCc3nnc4n3CCCC4)C2=O)cc1 (stereo unspecified)
cytotoxicity at 10 µM: -6.69%

Cc1noc(C2CCCN(C(=O)c3ccc(N(C)C)nc3)C2)n1 (stereo unspecified)
cytotoxicity at 10 µM: -4.69%

Cc1ccc(C)c(OCCC(=O)N2CCCN(CC(N)=O)CC2)c1
cytotoxicity at 10 µM: -8.54%

CCn1cc(CN2CCCN(C(=O)c3cccc(C#N)c3)CC2)cn1
cytotoxicity at 10 µM: 0.893%

CCOc1ncccc1CNC(=O)NCC(O)c1ccccc1OC (stereo unspecified)
cytotoxicity at 10 µM: -6.85%

CCN(CC1CCCO1)C(=O)Nc1ccc(OC)c(C)c1 (stereo unspecified)
cytotoxicity at 10 µM: -12.9%

Cc1nn(C)c(C)c1C1CCCN1C(=O)c1ccc(N(C)C)nn1 (stereo unspecified)
cytotoxicity at 10 µM: -10.6%

C1CCCN(C2CCCN(Cc3noc(C4CC4)n3)C2)CC1 (stereo unspecified)
cytotoxicity at 10 µM: -8.84%

NC(=O)C1CCN(C(=O)NCCOc2ccc3c(c2)OCO3)C1 (stereo unspecified)
cytotoxicity at 10 µM: -13.3%

CCc1nc(CN(C)C2CCN(CCc3cccs3)C2)no1 (stereo unspecified)
cytotoxicity at 10 µM: -8.7%

O=C(NCC(=O)N1CCC2(CC1)OCCO2)c1ccoc1
cytotoxicity at 10 µM: -9.55%

Cc1ccc(F)cc1S(=O)(=O)NCc1cccc(C(=O)N2CCCC2)c1
cytotoxicity at 10 µM: -15.1%

CCn1c(C)nnc1CN(C)C1CCN(CCCSC)C1 (stereo unspecified)
cytotoxicity at 10 µM: -6.21%

Cc1cc(CN(C)C2CCCN(Cc3noc(C)n3)C2)on1 (stereo unspecified)
cytotoxicity at 10 µM: -5.85%

Cc1csc(CNC(=O)Cc2ccc3c(c2)OCCO3)n1
cytotoxicity at 10 µM: -1.3%

CCn1cnnc1C1CCCN(C(=O)COc2ccc(Cl)cc2)C1 (stereo unspecified)
cytotoxicity at 10 µM: -5.26%

Cn1cc(N2C[C@@H]3CN(Cc4ccoc4)C[C@@H]3C2=O)cn1
cytotoxicity at 10 µM: -2.93%

COc1ccc2c(c1)C1(CCN(Cc3ccccn3)CC1)N(C)CC2
cytotoxicity at 10 µM: -150%

Cc1nn(C)c(N(C)C)c1CNCc1cccc(CN(C)C)c1
cytotoxicity at 10 µM: -3.01%

O=C(c1ccco1)N1CCCC12CCN(c1ncccn1)CC2
cytotoxicity at 10 µM: 3.23%

Cc1cc(C(=O)N2C[C@@H]3COC[C@]3(CN(C)C)C2)sc1C
cytotoxicity at 10 µM: -146%

CN1CCS(=O)(=O)[C@@H]2CCN(C(=O)c3ccccc3)CC[C@@H]21
cytotoxicity at 10 µM: -127%

O=C(NC[C@H]1OC[C@@H]2CN(Cc3ccco3)CC[C@@H]21)c1cscn1
cytotoxicity at 10 µM: -145%

Cc1noc(C)c1CN(C)CC(=O)Nc1ccnn1C(C)C1CC1 (stereo unspecified)
cytotoxicity at 10 µM: -2.82%

CSCC(=O)N1C[C@@H]2CC[C@H]1CN(Cc1ccccc1)C2
cytotoxicity at 10 µM: -14.9%

CSCC(=O)N1C[C@@H]2CC[C@H]1CN(C1Cc3ccccc3C1)C2
cytotoxicity at 10 µM: -6.08%

O=C(c1cnccn1)N1C[C@H]2CC[C@@H](C1)N(C(=O)CCc1ccsc1)C2
cytotoxicity at 10 µM: 3.24%

Reference: ChEMBL document CHEMBL4513216, “Probing the Open Global Health Chemical Diversity Library for Multistage-Active Starting Points for Next-Generation Antimalarials” (ACS Infect Dis, 2020)
